Assay results from ChEMBL document CHEMBL1138855, “Topomimetics of amphipathic beta-sheet and helix-forming bactericidal peptides neutralize lipopolysaccharide endotoxins” (J Med Chem, 2006).
Calls of active or inactive are those of the source. The rule behind the calls is not given here.

Assays:
Klebsiella pneumoniae [1] = test: Antibacterial activity against Klebsiella pneumoniae assessed as LPS neutralisation by LAL assay at 5 uM; format: functional, organism-based
Pseudomonas aeruginosa [2] = test: Antibacterial activity against Pseudomonas aeruginosa assessed as LPS neutralisation at 5 uM by LAL assay; format: functional, organism-based
Salmonella typhimurium [3] = test: Antibacterial activity against Salmonella Typhimurium assessed as LPS neutralisation by LAL assay; format: functional, organism-based, Salmonella enterica subsp. enterica serovar Typhimurium; settings: Salmonella enterica
Outline: (§1)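 LPS was used at 0.04 units: 0.01 ng for E. coli 055:B5, 0.01 ng for E. coli 0111:B4, 0.003 ng for K. pneumoniae, 0.01 ng for P. aeruginosa, 0.03 ng for S. typhimurium and 0.03 ng for S. marcescens. IC50 came from sigmoidal fits of dose-response curves.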

Escherichia coli [4] = test: Antibacterial activity against Escherichia coli 055:B5 assessed as LPS neutralisation by LAL assay; format: functional, organism-based; outline: as §1
Escherichia coli [5] = test: Antibacterial activity against Escherichia coli 0111:B4 assessed as LPS neutralisation at 5 uM by LAL assay; format: functional, organism-based
Escherichia coli [6] = test: Antibacterial activity against Escherichia coli 0111:B4 assessed as LPS neutralisation by LAL assay; format: functional, organism-based; outline: as §1
Pseudomonas aeruginosa [7] = test: Antibacterial activity against Pseudomonas aeruginosa assessed as LPS neutralisation by LAL assay; format: functional, organism-based; outline: as §1
Klebsiella pneumoniae [8] = test: Antibacterial activity against Klebsiella pneumoniae assessed as LPS neutralisation by LAL assay; format: functional, organism-based; outline: as §1
Salmonella typhimurium [9] = test: Antibacterial activity against Salmonella Typhimurium assessed as LPS neutralisation by LAL assay at 5 uM; format: functional, organism-based; settings: Salmonella enterica subsp. enterica serovar Typhimurium
Serratia marcescens [10] = test: Antibacterial activity against Serratia marcescens assessed as LPS neutralisation by LAL assay; format: functional, organism-based; outline: as §1
Mus musculus [11] = test: Survival of Escherichia coli 055:B5 LPS-challenged C57/BL6 mouse at 50 mg/kg, ip after 120 hrs relative to control; format: functional; settings: route intraperitoneal
Outline: (§2)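 Male C57/BL6 mice (n = 4–8/group) received a lethal LPS dose: 500 µg for E. coli 0111:B4, 600 µg for E. coli 055:B5 and 600 µg for Salmonella. LPS was premixed with compound in 2% DMSO v/v for 30 min, then injected i.p. Controls got DMSO alone or compound alone. Survival was followed for up to 120 h, and mean survival time was compared by Student's t-test.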

Mus musculus [12] = test: Survival of Escherichia coli 055:B5 LPS-challenged C57/BL6 mouse at 5 mg/kg, ip after 120 hrs relative 10 control; format: functional, organism-based; parameters: dose 5 mg/kg; outline: as §2
Mus musculus [13] = test: Survival of Salmonella LPS-challenged C57/BL6 mouse at 50 mg/kg, ip after 120 hrs relative to control; format: functional; settings: route intraperitoneal; outline: as §2
Serratia marcescens [14] = test: Antibacterial activity against Serratia marcescens assessed as LPS neutralisation by LAL assay at 5 uM; format: functional, organism-based
Mus musculus [15] = test: Survival of Escherichia coli 0111:B4 LPS-challenged C57/BL6 mouse at 50 mg/kg, ip after 120 hrs relative to control; format: functional; settings: route intraperitoneal; outline: as §2

Structure (SMILES) | Activity (Klebsiella pneumoniae [1]) | Activity (Pseudomonas aeruginosa [2]) | IC50 (Salmonella typhimurium [3]) [nM] | IC50 (Escherichia coli [4]) [nM] | Activity (Escherichia coli [5]) | IC50 (Escherichia coli [6]) [nM] | IC50 (Pseudomonas aeruginosa [7]) [nM] | IC50 (Klebsiella pneumoniae [8]) [nM] | Activity (Salmonella typhimurium [9]) | IC50 (Serratia marcescens [10]) [nM] | survival at 50 mg/kg (Mus musculus [11]) [%] | Activity (Mus musculus [12]) | survival at 50 mg/kg (Mus musculus [13]) [%] | Activity (Serratia marcescens [14]) | survival at 50 mg/kg (Mus musculus [15]) [%]
NCCNC(=O)COc1c2cccc1Cc1cccc(c1O)Cc1cccc(c1OCC(=O)NCCN)Cc1cccc(c1O)C2 | inactive | inactive | > 5000 | > 5000 | inactive | – | – | – | – | – | – | – | – | – | –
CN(C)CCNC(=O)COc1c2cccc1Cc1cccc(c1O)Cc1cccc(c1OCC(=O)NCCN(C)C)Cc1cccc(c1O)C2 | inactive | inactive | > 5000 | > 5000 | – | > 5000 | – | – | – | – | – | – | – | – | –
N=C(N)NCCOc1c2cccc1Cc1cccc(c1O)Cc1cccc(c1OCC(=O)NC(=N)N)Cc1cccc(c1O)C2 | inactive | inactive | > 5000 | 4100 | – | 3900 | – | – | – | – | – | – | – | – | –
CCCc1cc2c(OCC(=O)NCCN(C)C)c(c1)Cc1cc(CC(C)C)cc(c1OCC(=O)NCCN(C)C)Cc1cc(CCC)cc(c1OCC(=O)NCCN(C)C)Cc1cc(CC(C)C)cc(c1OCC(=O)NCCN(C)C)C2 | – | – | 3100 | 3800 | – | 3700 | > 5000 | 2100 | – | – | – | – | – | – | –
CN(C)CCNC(=O)COc1c2cccc1Cc1cccc(c1OCC(=O)NCCN(C)C)Cc1cccc(c1OCC(=O)NCCN(C)C)Cc1cccc(c1OCC(=O)NCCN(C)C)C2 [OTX-008] | – | inactive | – | 3400 | – | > 5000 | – | 1500 | inactive | > 5000 | – | – | – | – | –
CC(C)Cc1cc2c(OCC(=O)NCCN(C)C)c(c1)Cc1cc(CC(C)C)cc(c1OCC(=O)NCCN(C)C)Cc1cc(C(C)C)cc(c1OCC(=O)NCCN(C)C)Cc1cc(CC(C)C)cc(c1OCC(=O)NCCN(C)C)C2 | – | – | 400 | 6 | – | 3100 | 4200 | 1000 | – | – | 60 | inactive | 80 | – | –
CC(C)CCOc1c2cccc1Cc1cc(CCCOP(=O)(O)O)cc(c1O)Cc1cccc(c1OCCC(C)C)Cc1cc(CCCOP(=O)(O)O)cc(c1O)C2 | inactive | inactive | – | > 5000 | inactive | – | – | – | inactive | – | – | – | – | – | –
CCCc1cc2c(OCC(=O)NCCN(C)C)c(c1)Cc1cc(CCC)cc(c1OCC(=O)NCCN(C)C)Cc1cc(CCC)cc(c1OCC(=O)NCCN(C)C)Cc1cc(OCC(=O)NCCN(C)C)cc(c1CCC)C2 | – | inactive | 800 | 50 | – | 2700 | – | 400 | – | – | – | – | – | inactive | –
CC(C)(C)c1cc2c(OCC(=O)NCCN)c(c1)Cc1cc(C(C)(C)C)cc(c1OCC(=O)NCCN)Cc1cc(C(C)(C)C)cc(c1OCC(=O)NCCN)Cc1cc(C(C)(C)C)cc(c1OCC(=O)NCCN)C2 | – | – | 600 | 900 | – | 1600 | 800 | 300 | – | 1500 | – | – | – | – | –
CCCc1cc2c(OCC(=O)NCCN(C)C)c(c1)Cc1cc(CCC)cc(c1OCC(=O)NCCN(C)C)Cc1cc(CCC)cc(c1OCC(=O)NCCN(C)C)Cc1cc(CCC)cc(c1OCC(=O)NCCN(C)C)C2 | – | inactive | 4100 | 4400 | – | > 5000 | – | 80 | – | – | – | – | – | – | –
CC(C)(C)c1cc2c(OCCCCN)c(c1)Cc1cc(C(C)(C)C)cc(c1OCCCCNC(=N)N)Cc1cc(C(C)(C)C)cc(c1OCCCCNC(=N)N)Cc1cc(C(C)(C)C)cc(c1OCCCCNC(=N)N)C2 | – | – | 600 | 100 | – | 400 | 800 | 500 | – | 3200 | – | – | – | – | –
CC(C)(C)c1cc2c(O)c(c1)Cc1cc(C(C)(C)C)cc(c1OCCNC(=N)N)Cc1cc(C(C)(C)C)cc(c1O)Cc1cc(C(C)(C)C)cc(c1OCCN)C2 | inactive | inactive | 2600 | 4100 | – | > 5000 | – | – | – | – | – | – | – | – | –
CC(C)(C)c1cc2c(OCc3cn(CCN)nn3)c(c1)Cc1cc(C(C)(C)C)cc(c1OCc1cn(CCN)nn1)Cc1cc(C(C)(C)C)cc(c1OCc1cn(CCN)nn1)Cc1cc(C(C)(C)C)cc(c1OCc1cn(CCN)nn1)C2 | – | – | 1100 | 50 | – | 2200 | 2600 | 1000 | – | > 5000 | – | inactive | 100 | – | 25
CC(C)(C)c1cc2c(OCc3cn(CCN)nn3)c(c1)Cc1cc(C(C)(C)C)cc(c1OCc1cn(CCN)nn1)Cc1cc(OCc3cnnn3CCN)cc(c1C(C)(C)C)Cc1cc(C(C)(C)C)cc(c1OCc1cn(CCN)nn1)C2 | – | – | – | 600 | – | 1500 | 1000 | 900 | inactive | – | – | – | – | inactive | –
CC(C)CCOc1c2cc(CCC(=O)NCCN(C)C)cc1Cc1cc(CCC(=O)NCCN(C)C)cc(c1OCCC(C)C)Cc1cc(CCC(=O)NCCN(C)C)cc(c1OCCC(C)C)Cc1cc(CCC(=O)NCCN(C)C)cc(c1OCCC(C)C)C2 | – | inactive | 3200 | > 5000 | – | > 5000 | – | 2400 | – | – | – | – | – | – | –
CC(C)CCOc1c2cccc1Cc1cc(CCCOS(=O)(=O)O)cc(c1O)Cc1cccc(c1OCCC(C)C)Cc1cc(CCCOS(=O)(=O)O)cc(c1O)C2 | – | inactive | – | 5000 | – | 5000 | – | 2100 | inactive | 4200 | – | – | – | – | –
C=CCc1cc2c(OCC(=O)NCCN(C)C)c(c1)Cc1cc(CC(=C)C)cc(c1OCC(=O)NCCN(C)C)Cc1cc(CC=C)cc(c1OCC(=O)NCCN(C)C)Cc1cc(CC(=C)C)cc(c1OCC(=O)NCCN(C)C)C2 | inactive | – | > 5000 | 3600 | – | 4700 | > 5000 | – | – | – | – | – | – | – | –
CN(C)CCNC(=O)COc1c2cc(C(C)(C)C)cc1Cc1cc(C(C)(C)C)cc(c1OCC(=O)NCCN(C)C)Cc1cc(C(C)(C)C)cc(c1OCC(=O)NCCN(C)C)Cc1cc(C(C)(C)C)cc(c1OCC(=O)NCCN(C)C)C2 | – | – | 600 | > 5000 | – | 1400 | > 5000 | 1500 | – | 3400 | – | – | – | – | –
CC(C)CCOc1c2cccc1Cc1cc(CCC(=O)O)cc(c1O)Cc1cccc(c1OCCC(C)C)Cc1cc(CCC(=O)O)cc(c1O)C2 | inactive | inactive | – | > 5000 | – | > 5000 | – | – | inactive | – | – | – | – | – | –
CC(C)(C)c1cc2c(O)c(c1)Cc1cc(C(C)(C)C)cc(c1OCCNC(=N)N)Cc1cc(C(C)(C)C)cc(c1O)Cc1cc(C(C)(C)C)cc(c1OCCNC(=N)N)C2 | inactive | inactive | 4400 | > 5000 | – | – | – | – | – | – | – | – | – | – | –
CC(C)(C)c1cc2c(OCCCCN)c(c1)Cc1cc(C(C)(C)C)cc(c1OCCCCN)Cc1cc(C(C)(C)C)cc(c1OCCCCN)Cc1cc(C(C)(C)C)cc(c1OCCCCN)C2 | – | – | 200 | 1300 | – | 100 | 500 | 500 | – | 4500 | – | – | – | – | –
